# Where “and” joins values, the source holds several entries; their conditions need not be identical. Identical values can stand only once.
# Test system: Fibroblast
# Assay: Multiplex assay against human fibroblast
# Format: toxicity, cell-based
# How it was run: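 Live cells were stained at seeding with Hoechst33342, BioTracker Green Microtubule Cytoskeleton Dye, MitoTracker Red and Annexin V Alexa Fluor 680, then imaged on a CQ1 microscope at 37°C and 5% CO2 after compound addition. CellPathfinder machine-learning gating split cells into Hoechst high-intensity objects or normal cells. Normal cells were split into healthy, pyknosed or fragmented nuclei, and pyknosed cells into mitotic or apoptotic. Tubulin, mitochondrial-mass and membrane-permeability phenotypes are per cents of healthy-nucleus cells.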
# [1] = 12 h, 1 µM, compound concentration 1 uM
# [2] = 12 h, 10 µM, compound concentration 10 uM
# [3] = 24 h, 1 µM, compound concentration 1 uM
# [4] = 24 h, 10 µM, compound concentration 10 uM
# [5] = 48 h, 1 µM, compound concentration 1 uM
# [6] = 48 h, 10 µM, compound concentration 10 uM
compound,measurement,setting,value
O=C(Nc1c[nH]nc1-c1nc2cc(CN3CCOCC3)ccc2[nH]1)NC1CC1 [AT-9283],Population Apoptotic (%),[1],20% and 16.13%
same,Population Fragmented Nuclei (%),[1],9.94% and 5.09%
same,Population Healthy Nuclei (%),[1],62.43% and 80.56%
same,Population Hoechst High Intensity Objects (%),[1],0%
same,Population Membrane Permeable-Phenotype (%),[1],3.54% and 0.57%
same,Population Mitochondria Different-Phenotype (%),[1],14.16% and 13.22%
same,Population Mitotic Cells (%),[1],80% and 83.87%
same,Population Normal (%),[1],100%
same,Population Pyknosed Nuclei (%),[1],27.62% and 14.35%
same,Population Tubulin-Different-Phenotype (%),[1],24.78% and 24.71%
same,Total Cell Count,[1],181 and 216
same,Population Apoptotic (%),[2],30% and 36.21%
same,Population Fragmented Nuclei (%),[2],25% and 12.87%
same,Population Healthy Nuclei (%),[2],54.59% and 65.81%
same,Population Hoechst High Intensity Objects (%),[2],0%
same,Population Membrane Permeable-Phenotype (%),[2],19.63% and 13.41%
same,Population Mitochondria Different-Phenotype (%),[2],14.02% and 18.44%
same,Population Mitotic Cells (%),[2],70% and 63.79%
same,Population Normal (%),[2],100%
same,Population Pyknosed Nuclei (%),[2],20.41% and 21.32%
same,Population Tubulin-Different-Phenotype (%),[2],36.45% and 41.34%
same,Total Cell Count,[2],196 and 272
same,Population Apoptotic (%),[3],8.33% and 17.86%
same,Population Fragmented Nuclei (%),[3],12.64% and 5.88%
same,Population Healthy Nuclei (%),[3],67.58% and 68.78%
same,Population Hoechst High Intensity Objects (%),[3],0%
same,Population Membrane Permeable-Phenotype (%),[3],6.5% and 2.63%
same,Population Mitochondria Different-Phenotype (%),[3],13.01% and 9.87%
same,Population Mitotic Cells (%),[3],91.67% and 82.14%
same,Population Normal (%),[3],100%
same,Population Pyknosed Nuclei (%),[3],19.78% and 25.34%
same,Population Tubulin-Different-Phenotype (%),[3],28.46% and 22.37%
same,Total Cell Count,[3],182 and 221
same,Population Apoptotic (%),[4],38.98% and 73.44%
same,Population Fragmented Nuclei (%),[4],21.08% and 15.35%
same,Population Healthy Nuclei (%),[4],43.37% and 56.58%
same,Population Hoechst High Intensity Objects (%),[4],0%
same,Population Membrane Permeable-Phenotype (%),[4],23.61% and 16.28%
same,Population Mitochondria Different-Phenotype (%),[4],16.67% and 18.6%
same,Population Mitotic Cells (%),[4],61.02% and 26.56%
same,Population Normal (%),[4],100%
same,Population Pyknosed Nuclei (%),[4],35.54% and 28.07%
same,Population Tubulin-Different-Phenotype (%),[4],38.89% and 57.36%
same,Total Cell Count,[4],166 and 228
same,Population Apoptotic (%),[5],41.3% and 71.67%
same,Population Fragmented Nuclei (%),[5],16.56% and 16.58%
same,Population Healthy Nuclei (%),[5],54.14% and 51.34%
same,Population Hoechst High Intensity Objects (%),[5],0%
same,Population Membrane Permeable-Phenotype (%),[5],3.53% and 9.38%
same,Population Mitochondria Different-Phenotype (%),[5],11.76% and 7.29%
same,Population Mitotic Cells (%),[5],58.7% and 28.33%
same,Population Normal (%),[5],100%
same,Population Pyknosed Nuclei (%),[5],29.3% and 32.09%
same,Population Tubulin-Different-Phenotype (%),[5],23.53% and 35.42%
same,Total Cell Count,[5],157 and 187
same,Population Apoptotic (%),[6],43.48% and 91.01%
same,Population Fragmented Nuclei (%),[6],26.71% and 24.14%
same,Population Healthy Nuclei (%),[6],44.72% and 32.02%
same,Population Hoechst High Intensity Objects (%),[6],0%
same,Population Membrane Permeable-Phenotype (%),[6],12.5% and 29.23%
same,Population Mitochondria Different-Phenotype (%),[6],18.06% and 23.08%
same,Population Normal (%),[6],100%
same,Population Pyknosed Nuclei (%),[6],28.57% and 43.84%
same,Population Tubulin-Different-Phenotype (%),[6],27.78% and 72.31%
same,Total Cell Count,[6],161 and 203
CC(C)C[C@H](CO)Nc1nc(S[C@@H](C)c2ccccc2)nc2nc(N)sc12 [AZD-8797],Population Apoptotic (%),[1],25% and 31%
same,Population Fragmented Nuclei (%),[1],23% and 22%
same,Population Healthy Nuclei (%),[1],62% and 55%
same,Population Hoechst High Intensity Objects (%),[1],1% and 4%
same,Population Mitochondria Different-Phenotype (%),[1],3% and 6%
same,Population Mitotic Cells (%),[1],75% and 68%
same,Population Normal (%),[1],98% and 95%
same,Population Pyknosed Nuclei (%),[1],13% and 21%
same,Population Tubulin-Different-Phenotype (%),[1],23% and 46%
same,Total Cell Count,[1],146 and 92
same,Population Apoptotic (%),[2],38% and 36%
same,Population Fragmented Nuclei (%),[2],18% and 36%
same,Population Healthy Nuclei (%),[2],64% and 41%
same,Population Hoechst High Intensity Objects (%),[2],3% and 5%
same,Population Membrane Permeable-Phenotype (%),[2],0% and 10%
same,Population Mitotic Cells (%),[2],61% and 64%
same,Population Normal (%),[2],96% and 94%
same,Population Pyknosed Nuclei (%),[2],17% and 21%
same,Population Tubulin-Different-Phenotype (%),[2],46% and 66%
same,Total Cell Count,[2],156 and 122
same,Population Apoptotic (%),[3],44% and 31%
same,Population Fragmented Nuclei (%),[3],15% and 29%
same,Population Healthy Nuclei (%),[3],69% and 54%
same,Population Hoechst High Intensity Objects (%),[3],1% and 0%
same,Population Mitochondria Different-Phenotype (%),[3],1% and 3%
same,Population Mitotic Cells (%),[3],55% and 68%
same,Population Normal (%),[3],98% and 99%
same,Population Pyknosed Nuclei (%),[3],14% and 15%
same,Population Tubulin-Different-Phenotype (%),[3],24% and 46%
same,Total Cell Count,[3],124 and 103
same,Population Apoptotic (%),[4],57% and 33%
same,Population Fragmented Nuclei (%),[4],21% and 42%
same,Population Healthy Nuclei (%),[4],66% and 38%
same,Population Hoechst High Intensity Objects (%),[4],1% and 2%
same,Population Membrane Permeable-Phenotype (%),[4],0% and 8%
same,Population Mitochondria Different-Phenotype (%),[4],15% and 25%
same,Population Mitotic Cells (%),[4],42% and 66%
same,Population Normal (%),[4],98% and 97%
same,Population Pyknosed Nuclei (%),[4],12% and 19%
same,Population Tubulin-Different-Phenotype (%),[4],38% and 85%
same,Total Cell Count,[4],168 and 126
same,Population Apoptotic (%),[5],50% and 47%
same,Population Fragmented Nuclei (%),[5],25% and 30%
same,Population Healthy Nuclei (%),[5],60% and 48%
same,Population Hoechst High Intensity Objects (%),[5],1% and 4%
same,Population Membrane Permeable-Phenotype (%),[5],1% and 4%
same,Population Mitochondria Different-Phenotype (%),[5],1% and 4%
same,Population Mitotic Cells (%),[5],50% and 52%
same,Population Normal (%),[5],98% and 95%
same,Population Pyknosed Nuclei (%),[5],13% and 20%
same,Total Cell Count,[5],135 and 95
same,Population Apoptotic (%),[6],60% and 35%
same,Population Fragmented Nuclei (%),[6],25% and 45%
same,Population Healthy Nuclei (%),[6],65% and 40%
same,Population Hoechst High Intensity Objects (%),[6],2% and 1%
same,Population Membrane Permeable-Phenotype (%),[6],0% and 12%
same,Population Mitochondria Different-Phenotype (%),[6],13% and 18%
same,Population Mitotic Cells (%),[6],40% and 64%
same,Population Normal (%),[6],97% and 98%
same,Population Pyknosed Nuclei (%),[6],9% and 14%
same,Population Tubulin-Different-Phenotype (%),[6],35% and 89%
same,Total Cell Count,[6],168 and 121
CC(C)(c1ccc(O)cc1)c1ccc(O)cc1 [BISPHENOL A],Population Apoptotic (%),[1],18.37% and 18.42%
same,Population Fragmented Nuclei (%),[1],10.19% and 4.35%
same,Population Healthy Nuclei (%),[1],58.6% and 79.13%
same,Population Hoechst High Intensity Objects (%),[1],0%
same,Population Membrane Permeable-Phenotype (%),[1],2.17% and 2.75%
same,Population Mitochondria Different-Phenotype (%),[1],8.7% and 5.49%
same,Population Mitotic Cells (%),[1],81.63% and 81.58%
same,Population Normal (%),[1],100%
same,Population Pyknosed Nuclei (%),[1],31.21% and 16.52%
same,Population Tubulin-Different-Phenotype (%),[1],15.22% and 10.44%
same,Total Cell Count,[1],157 and 230
same,Population Apoptotic (%),[2],4.76% and 2.94%
same,Population Fragmented Nuclei (%),[2],8.94% and 3.67%
same,Population Healthy Nuclei (%),[2],67.6% and 82.45%
same,Population Hoechst High Intensity Objects (%),[2],0%
same,Population Membrane Permeable-Phenotype (%),[2],3.31% and 0.99%
same,Population Mitochondria Different-Phenotype (%),[2],7.44% and 5.45%
same,Population Mitotic Cells (%),[2],95.24% and 97.06%
same,Population Normal (%),[2],100%
same,Population Pyknosed Nuclei (%),[2],23.46% and 13.88%
same,Population Tubulin-Different-Phenotype (%),[2],14.88% and 19.31%
same,Total Cell Count,[2],179 and 245
same,Population Fragmented Nuclei (%),[3],7.23% and 3.8%
same,Population Healthy Nuclei (%),[3],68.07% and 86.92%
same,Population Hoechst High Intensity Objects (%),[3],0%
same,Population Membrane Permeable-Phenotype (%),[3],4.42% and 3.88%
same,Population Mitochondria Different-Phenotype (%),[3],5.31% and 2.91%
same,Population Mitotic Cells (%),[3],90.24% and 59.09%
same,Population Normal (%),[3],100%
same,Population Pyknosed Nuclei (%),[3],24.7% and 9.28%
same,Population Tubulin-Different-Phenotype (%),[3],14.16% and 12.14%
same,Total Cell Count,[3],166 and 237
same,Population Apoptotic (%),[4],6.45% and 4.76%
same,Population Fragmented Nuclei (%),[4],7.18% and 3.7%
same,Population Healthy Nuclei (%),[4],76.92% and 87.65%
same,Population Hoechst High Intensity Objects (%),[4],0%
same,Population Membrane Permeable-Phenotype (%),[4],2.67% and 1.88%
same,Population Mitochondria Different-Phenotype (%),[4],6% and 4.23%
same,Population Mitotic Cells (%),[4],93.55% and 95.24%
same,Population Normal (%),[4],100%
same,Population Pyknosed Nuclei (%),[4],15.9% and 8.64%
same,Population Tubulin-Different-Phenotype (%),[4],16% and 16.43%
same,Total Cell Count,[4],195 and 243
same,Population Apoptotic (%),[5],50% and 33.33%
same,Population Fragmented Nuclei (%),[5],8.98% and 4.96%
same,Population Healthy Nuclei (%),[5],86.23% and 86.36%
same,Population Hoechst High Intensity Objects (%),[5],0%
same,Population Membrane Permeable-Phenotype (%),[5],0.69% and 2.39%
same,Population Mitochondria Different-Phenotype (%),[5],11.11% and 3.83%
same,Population Mitotic Cells (%),[5],50% and 66.67%
same,Population Normal (%),[5],100%
same,Population Pyknosed Nuclei (%),[5],4.79% and 8.68%
same,Population Tubulin-Different-Phenotype (%),[5],3.47% and 12.92%
same,Total Cell Count,[5],167 and 242
same,Population Apoptotic (%),[6],25% and 14.29%
same,Population Fragmented Nuclei (%),[6],8.49% and 3.36%
same,Population Healthy Nuclei (%),[6],85.85% and 90.76%
same,Population Hoechst High Intensity Objects (%),[6],0%
same,Population Membrane Permeable-Phenotype (%),[6],0% and 4.63%
same,Population Mitotic Cells (%),[6],75% and 85.71%
same,Population Normal (%),[6],100%
same,Population Pyknosed Nuclei (%),[6],5.66% and 5.88%
same,Population Tubulin-Different-Phenotype (%),[6],7.14% and 18.52%
same,Total Cell Count,[6],212 and 238
